Screens deposited in PubChem BioAssay by several laboratories.
Hits are enriched below; roughly 1.4% of the tested compounds scored in any of these assays.
OPRM1-OPRD1 ag – OPRM1-OPRD1 heterodimerization agonism. AID 504326. activation, % at 9.3 µM. cells, luminescence. P35372+P41143. 0.3% of 340,000 active; in the data active = activation above about 18%;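 also: 0% = vehicle-treated cells and 100% = reference agonist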
Arrestin-AP2 inh – blocks beta-arrestin peptide binding to AP2 adaptin; FITC-arrestin peptide / GST-AP2 beads, flow cytometry; AP2 beta2 appendage carries R879A mutation; 0.31% of 340,000 active; AID 504490; inhibition, % at 10 µM;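 active = inhibition above a set limit, near 3 SD of compounds lacking own fluorescence, cut at about 54% in these data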;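 also: plate controls were DMSO wells for no effect and 5 µM unlabelled arrestin peptide for full effect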
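Material – AP2 appendage R879A on GSH beads · Buffer or medium – PBS with 0.05% Tween 20 and 0.1% BSA · Probe or stimulus – fluorescein-tagged arrestin peptide at 50 nM final · Incubation – compound with beads 12 min RT, then probe 1 h RT · Detection – high-throughput flow cytometry of beads, ex 488, em 535 nm · Evaluation – percent response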
MOR-DOR inv ag – inverse agonists of human mu-delta opioid receptor heterodimerization; P35372+P41143; inhibition, % at 9.3 µM; 0.21% of 340,000 active; cell-based MOR-DOR heterodimer luminescence, inverse agonism; in the data active = inhibition above about 22%, passing the limit was not always enough;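 also: 0% = cells with DMSO and 100% = wells without cells with DMSO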
DAGLB inhibitor – diacylglycerol lipase beta (human) inhibition. inhibition, % at 5.17 µM. HEK293T DAGLB membrane lysate, EnzChek fluorogenic substrate. 0.059% of 340,000 active. AID 504411; in the data active = inhibition above about 34%;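 also: 0% = enzyme with vehicle and 100% = wells lacking enzyme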
HTR5A inv ctr – HTR5A inverse agonism, opioid heterodimer counter-screen. P47898. inhibition, % at 9.3 µM. 0.083% of 340,000 active. HTR5A cell line, luminescence; in the data active = inhibition mostly above about 23%, no sharp cut-off; inactive = mostly below about 18%;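 also: 0% = cells with DMSO and 100% = no-cell wells with DMSO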
Target sequence (P47898 whole entry, looked up): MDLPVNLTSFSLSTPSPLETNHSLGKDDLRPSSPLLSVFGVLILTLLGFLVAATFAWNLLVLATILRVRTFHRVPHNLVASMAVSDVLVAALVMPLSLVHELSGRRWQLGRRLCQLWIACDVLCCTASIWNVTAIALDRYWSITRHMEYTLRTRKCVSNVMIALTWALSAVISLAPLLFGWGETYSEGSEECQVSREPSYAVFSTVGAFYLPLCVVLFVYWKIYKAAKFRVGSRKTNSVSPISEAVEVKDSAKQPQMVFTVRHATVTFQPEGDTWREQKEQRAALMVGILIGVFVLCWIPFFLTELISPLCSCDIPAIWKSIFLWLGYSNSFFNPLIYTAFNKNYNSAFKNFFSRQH
HTR5A ag – activates human HTR5A in OPRM1-OPRD1 agonist counter-screen; P47898; HTR5A agonist assay, luminescence, cell-based; activation, % at 9.3 µM; 0.61% of 340,000 active; in the data active = activation mostly above about 9.5%, no sharp cut-off; inactive = mostly below about 7.6%;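 also: 0% = cells with vehicle only and 100% = reference agonist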
* hit, by the source's call; i = inactive; nt = not tested or not shown; ! = not active in a repeat.

SMILES | OPRM1-OPRD1 ag | Arrestin-AP2 inh | MOR-DOR inv ag | DAGLB inhibitor | HTR5A inv ctr | HTR5A ag
CC(=O)OC1C2CCCC1C(N1CCCC1)CC2 (configuration not stated) | -3 | -1 | 12 | 1 | 1 | 13*!
C=C1C(=O)OC2CC(C)C3C=CC(=O)C3(C)C(O)C12 (configuration not stated) | -3 | 28 | 14 | 2 | 15 | -4
CCCNC(=O)N1[C@H]2CC[C@@H]1C(C(=O)OC)=C(c1cccc(C#N)c1)C2 | -1 | -12 | 6 | 0 | -4 | 13*
CC12CC[C@H]3[C@@H](CCC4(O)C[C@H](O)CCC34/C=N/NC(=O)Cc3ccccc3)C1(O)CCC2C1=CC(=O)OC1 (some centres not stated) | 2 | 23 | -11 | 1 | -18 | 7
CC1=C(C)CC2(CC1)C(=O)NC(=O)NC2=O | -2 | -4 | 9 | -3 | -4 | 1
CC1(C)C[C@H]2C=C(C=O)[C@]3(C=O)C[C@]3(C)[C@H]2C1 | 11 | 16 | -61 | 7 | 1 | 42*
NC(=Nc1ccccc1)NN=Cc1c[nH]c2ccccc12 | 1 | -17 | -5 | 2 | -49 | 13*
CC1=C(C)CC2(C(=O)NC(=S)NC2=O)C(C)C1 (configuration not stated) | -3 | -4 | 13 | 0 | 8 | -2
O=c1c2ccccc2nc(/C=C/c2ccccc2F)n1-c1ccccc1O | 29* | 9 | -150 | -3 | 3 | -1
CS(=O)(=O)N1Cc2ccccc2-n2nncc2C1 | -3 | -6 | 13 | 0 | 10 | -3
CCN(CC)c1ccc(/C=N/c2sc3c(c2C#N)C2CCN3CC2)c(O)c1 | -8 | -3 | 42* | -36 | 11 | -3
CC1=CC(C)CC(C)OC(=O)CC(c2ccc(O)cc2)NC(=O)C(Cc2c(Br)[nH]c3ccccc23)N(C)C(=O)C(C)NC(=O)C(C)C1 (configuration not stated) | -1 | 0 | 6 | 3 | -20 | 5
CCOC(=O)C1(CCc2ccccc2)CCN(Cc2cccc3cnccc23)CC1 | 15 | -11 | -69 | -8 | -8 | 7
CCn1nc(-c2ccccc2)nc2c(=O)n(C)c(=O)nc1-2 | 24* | 26 | -142 | -31 | 18 | 9
COC(=O)C1=C(c2cccc(OCc3ccccc3)c2)C[C@@H]2CC[C@H]1N2C(=O)NCc1cc(C)oc1C(F)(F)F | 2 | 20 | -13 | -14 | -2 | 1
COC1C(O)C(C)OC(OC2C(Oc3cccc4c(O)c5c(=O)oc6ccc(C)c7c(=O)oc(c34)c5c67)OC(C)C(O)C2O)C1O (configuration not stated) | 2 | -23 | -10 | -2 | -1 | 0
C=C1C(=O)O[C@@H]2C[C@@H](C)[C@@H]3C=CC(=O)[C@@]3(C)[C@@H](OC(=O)CC(=O)O[C@H]3[C@@H]4C(=C)C(=O)O[C@@H]4C[C@@H](C)[C@@H]4C=CC(=O)[C@]43C)[C@H]12 | -8 | -1 | 46* | 2 | 7 | -2
C[C@]12CC[C@H](O)C[C@H]1CC[C@@H]1[C@@H]2CC[C@]2(C)[C@@H](C3=CC(=O)OC3)CC[C@]12O | 71* | 0 | -395 | 1 | -74 | 37*
Cc1cc(NC(=O)COC(=O)c2c(C)nn(Cc3ccccc3)c2C)no1 | 0 | 14 | -2 | -1 | -5 | 12*
c1ccc2c(CCNC3=NCCC3)c[nH]c2c1 | -2 | -2 | 14 | -3 | -44 | 11*
CC1(C)CN=C(Nc2ccccc2C(F)(F)F)S1 | -2 | 1 | 14 | -3 | 0 | 11*
CNc1cc(Cl)c2nonc2c1[N+](=O)[O-] | -6 | -2 | 33* | -6 | 16 | -5
Cc1cc([N+](=O)[O-])c(Cl)cc1NC(=O)C(C)C | 0 | -8 | -1 | 2 | 5 | -3
Cc1nc(N2CCN(Cc3ccc4c(c3)OCO4)CC2)[nH]c(=O)c1C | 1 | 8 | -4 | -2 | 21 | -6
CC(=O)OC1C2CCC1C(N1CCCCC1)CC2 (configuration not stated) | -2 | 11 | 12 | -2 | 0 | -2
COC(=O)C1=C(c2ccc(F)cc2OCc2ccccc2)C[C@@H]2CC[C@H]1N2C(=O)NCCCc1ccccc1 | -2 | 0 | 14 | -9 | -13 | 4
